Measured values as given in paper PMC2919362 (Chemical biology & drug design, 2010).
Where no end group is shown, it is not given here. The star is where a group is joined. 5FAM = O=C1OC2(c3ccc(O)cc3Oc3cc(O)ccc32)c2ccc(C(=O)*)cc21; Farnesyl = CC(C)=CCC/C(C)=C/CC/C(C)=C/C*

Tests used:
D1TNC1 astrocytes [1] = assay: Flow cytometry of peptide uptake in D1TNC1 astrocytes; type: cell-based, rat; settings: 1 μM, 2 h, 37°C, trypsinized 15 min, triplicate (Figure 6)
PC-12 cells [2] = assay: Flow cytometry of peptide uptake in PC-12 cells; type: cell-based, rat; settings: 1 μM, 2 h, 37°C, trypsinized 15 min, triplicate (Figure 6)
D1TNC1 astrocytes [3] = assay: CLSM of peptide uptake in live D1TNC1 astrocytes; type: cell-based, rat; settings: 1 μM, 2 h, live cells (Figure 4C)
Method in brief: (§1)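 Live-cell confocal imaging. Cells were seeded at 7.8 × 10^3 cells/cm2 and grown to about 50% confluency (about 24 h), then washed twice with PBS. Peptide (5-Fam labelled) was incubated in serum-free DMEM at 37°C, 5.0% CO2. Nuclei were stained with Hoechst 34580 (1 μg/mL final, last 20 min) and membranes with WGA–Alexa Fluor 594 (5 μg/mL final, last 10 min). Cells were then washed twice and imaged with a 60X objective; emission was read at 520/450/620 nm.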

COS-1 cells = assay: CLSM of peptide uptake in live COS-1 cells; type: cell-based, African green monkey; settings: 1 μM, 2 h, live cells (Figure 4A)
Method in brief: as §1

NIH/3T3 fibroblast cells = assay: CLSM of peptide uptake in live NIH/3T3 fibroblasts; type: cell-based, Swiss mouse; settings: 1 μM, 2 h, live cells (Figure 4B)
Method in brief: as §1

PC-12 cells [4] = assay: CLSM of peptide uptake in PC-12 differentiated neurons; type: cell-based, rat; settings: 1 μM, 2 h, live cells (Figure 4D)
Method in brief: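 Neuronal differentiation and imaging. PC-12 cells were seeded at 3.9 × 10^3 cells/cm2 on poly-lysine plates and grown for 24 h. They were serum-starved for 24 h in F12K + 1% HS, then differentiated with 100 ng/mL β-NGF in the same medium for 6–8 days, refreshed every 2 days. Labelled peptide was incubated in F12K + 1% HS at 37°C, 5.0% CO2, with Hoechst 34580 and WGA–Alexa Fluor 594 counterstains. Live cells were imaged by confocal microscopy (60X).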

| Substance | entry into astrocytes compared with HeLa cells (flow cytometry) (D1TNC1 astrocytes [1]) | entry into PC12 cells compared with HeLa cells (flow cytometry) (PC-12 cells [2]) | uptake in D1TNC1 astrocytes (CLSM) (D1TNC1 astrocytes [3]) | uptake in COS-1 cells (CLSM) (COS-1 cells) | uptake in NIH/3T3 fibroblast cells (CLSM) (NIH/3T3 fibroblast cells) | uptake in PC-12 cells (CLSM) (PC-12 cells [4]) |
| --- | --- | --- | --- | --- | --- | --- |
| 5-Fam-KKSRRC(S-decyl)VLS [5b] | efficiency comparable to that observed with HeLa cells | efficiency comparable to that observed with HeLa cells | – | – | – | – |
| 5FAM-KKSRRC(Farnesyl)VLS [4b] | – | – | significant uptake | moderate uptake | moderate uptake | significant uptake |
